The text below walks through data of ChEMBL document CHEMBL1828513, “Overcoming human P-glycoprotein-dependent multidrug resistance with novel dihydro-β-agarofuran sesquiterpenes” (Eur J Med Chem, 2011).

pKi: −log10 of the molar value. Some results are limits rather than exact numbers.

A short description of data set [1]: Intrinsic toxicity in wild type mouse NIH/3T3 cells assessed as cell growth at 10 uM relative to control. It is filed as cell-based, NIH3T3. The note with it: wild type NIH/3T3 cells, read-out: Activity. Put shortly: (§1)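 Parental NIH-3T3 and MDR1-G185-transfected cells were cultured in DMEM with 10% heat-inactivated FBS, 2 mM L-glutamine and penicillin/streptomycin. Cells were exposed to 10 µM compound. Growth is reported as percent of untreated control. Mean ± S.D. of three independent experiments in triplicate.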

For data set [2], the target named is T1, MDR1 (ABCB1, P-glycoprotein) (Homo sapiens, UniProt P08183). Put plainly: (§2) Inhibition of human MDR1 expressed in mouse NIH-3T3 cells assessed as daunomycin efflux at 10 uM after 30 mins by flow cytometry. It is filed as cell-based, NIH3T3. The conditions noted are these: mouse NIH-3T3 cells expressing human MDR1, probe daunomycin. (In general: Flow cytometry measures light scatter and fluorescence of single cells or particles in a stream.)

The target of data set [3] is T2, ATP-dependent translocase ABCB1 (Homo sapiens, UniProt P08183). Put plainly: Inhibition of human MDR1 expressed in mouse NIH-3T3 cells assessed as daunomycin efflux after 30 mins by flow cytometry. It is filed as cell-based, NIH3T3. An outline of the steps:
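MDR1-G185-transfected NIH-3T3 cells in log phase were seeded 24 h beforehand at 10^5 cells/well. They were incubated 30 min at 37 °C in DMEM + 10% iFBS with 2 µM daunomycin and varied sesquiterpene concentrations, washed in ice-cold PBS, trypsinized, and read for single-cell fluorescence by flow cytometry.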

In data set [4] the target is T1, MDR1 (ABCB1, P-glycoprotein). As to the kind of experiment: Inhibition of human MDR1 expressed in mouse NIH-3T3 cells assessed as daunomycin efflux at 10 uM after 30 mins by flow cytometry relative to control. It is filed as cell-based, NIH3T3. The note with it: mouse NIH-3T3 cells expressing human MDR1, probe daunomycin, read-out: Imax. Put shortly: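 Transfected MDR1-G185 NIH-3T3 cells were seeded 24 h prior at 10^5 cells/well. They were co-incubated 30 min at 37 °C in DMEM + 10% iFBS with 2 µM daunomycin and 10 µM sesquiterpene, then washed in ice-cold PBS, trypsinized and read by flow cytometry. Retention is expressed relative to 5 mM ortho-vanadate (100% Pgp inhibition). Mean ± S.D. of three independent experiments in triplicate.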

Data set [5] in a line: Intrinsic toxicity in mouse NIH/3T3 cells expressing human MDR1 assessed as cell growth at 10 uM relative to control. The format is ADME, cell-based, NIH3T3. The conditions noted are these: read-out: Activity. An outline of the steps:
as §1

The target of data set [6] is T2, ATP-dependent translocase ABCB1. Described as §2. The format is cell-based, NIH3T3. The note with it: nih3t3, 0.5 h, 10 µM.

T2 sequence (P08183 whole entry): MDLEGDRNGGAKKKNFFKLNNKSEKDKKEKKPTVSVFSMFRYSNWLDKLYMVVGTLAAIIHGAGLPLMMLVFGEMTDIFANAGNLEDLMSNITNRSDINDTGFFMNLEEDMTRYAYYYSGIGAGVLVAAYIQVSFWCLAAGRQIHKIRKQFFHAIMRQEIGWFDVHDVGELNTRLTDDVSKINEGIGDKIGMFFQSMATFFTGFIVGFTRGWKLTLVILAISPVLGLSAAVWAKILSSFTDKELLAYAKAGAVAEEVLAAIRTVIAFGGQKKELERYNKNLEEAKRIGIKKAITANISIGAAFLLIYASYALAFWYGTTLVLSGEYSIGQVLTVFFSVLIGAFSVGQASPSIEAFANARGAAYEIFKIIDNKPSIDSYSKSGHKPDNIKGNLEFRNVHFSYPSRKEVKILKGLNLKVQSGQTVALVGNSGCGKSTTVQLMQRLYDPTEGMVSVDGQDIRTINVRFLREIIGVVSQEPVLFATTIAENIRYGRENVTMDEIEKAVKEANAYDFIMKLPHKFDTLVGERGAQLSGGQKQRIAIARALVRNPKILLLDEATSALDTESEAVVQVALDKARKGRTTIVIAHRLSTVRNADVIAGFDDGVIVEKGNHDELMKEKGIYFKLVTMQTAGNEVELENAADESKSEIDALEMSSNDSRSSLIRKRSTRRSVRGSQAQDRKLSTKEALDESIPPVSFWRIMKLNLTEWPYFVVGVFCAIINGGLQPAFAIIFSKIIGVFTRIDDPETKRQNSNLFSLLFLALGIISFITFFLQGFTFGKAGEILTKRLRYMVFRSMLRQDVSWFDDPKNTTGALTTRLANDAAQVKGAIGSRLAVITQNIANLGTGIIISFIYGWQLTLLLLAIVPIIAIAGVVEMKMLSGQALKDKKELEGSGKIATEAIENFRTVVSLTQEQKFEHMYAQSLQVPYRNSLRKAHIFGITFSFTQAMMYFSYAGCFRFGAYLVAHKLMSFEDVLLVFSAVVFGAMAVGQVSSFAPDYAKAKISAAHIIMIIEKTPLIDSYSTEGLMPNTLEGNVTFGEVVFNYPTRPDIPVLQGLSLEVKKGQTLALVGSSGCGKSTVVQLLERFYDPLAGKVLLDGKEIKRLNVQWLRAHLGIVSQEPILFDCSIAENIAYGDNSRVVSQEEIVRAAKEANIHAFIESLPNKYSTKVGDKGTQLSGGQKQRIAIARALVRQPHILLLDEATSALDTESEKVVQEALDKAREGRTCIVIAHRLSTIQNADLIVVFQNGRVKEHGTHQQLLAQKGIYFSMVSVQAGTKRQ
T1 sequence (P08183 whole entry): as above

With `CC(=O)OC[C@]12[C@@H](OC(=O)c3ccoc3)C[C@@H]3[C@@H](OC(=O)c4ccccc4)[C@]1(OC3(C)C)[C@@](C)(O)C[C@H](OC(C)=O)[C@@H]2OC(C)=O`, the viability at 10 µM in data set [1] turned out to be 92.4%; in data set [5] it was 87.8%. Moreover, the inhibition at 0.5 h, 10 µM in data set [2] is 70%; in data set [4], above 90%. For the same compound, the pKi (usually the Ki on a negative log10 scale, so that one unit is a factor of ten) in data set [3] was 6.23.

As to `CC(=O)O[C@H]1[C@@H](OC(=O)c2ccccc2)C[C@](C)(O)[C@]23OC(C)(C)[C@H](C[C@H](OC(=O)c4ccoc4)[C@]12C)[C@H]3OC(=O)c1ccccc1`, the viability at 10 µM in data set [1] turned out to be 108%; in data set [5] it was 98%. Besides, the inhibition at 0.5 h, 10 µM in data set [2] was 70%; in data set [4], above 90%. Moreover, the pKi in data set [3] is 6.42.

Turning to `CC1(C)O[C@]23C[C@H]1C[C@H](OC(=O)c1ccccc1)[C@]2(C)[C@@H](OC(=O)c1ccoc1)CC[C@]3(C)O`, in data set [6], the “inhibition (INH)” value is “Active”.

For the compound `CC(=O)OC[C@]12[C@@H](OC(=O)c3ccoc3)C[C@@H]3[C@@H](OC(=O)c4ccccc4)[C@]1(OC3(C)C)[C@@](C)(O)C[C@H](OC(=O)c1ccccc1)[C@@H]2OC(C)=O`, the viability at 10 µM in data set [1] is 82.1%; in data set [5], 84.3%. Moreover, the inhibition at 0.5 h, 10 µM in data set [2] is 70%; in data set [4] it was above 90%. In addition, the pKi in data set [3] is 6.47.

In the case of `CC(=O)OC[C@]12[C@@H](OC(=O)c3ccoc3)C[C@@H]3[C@@H](OC(=O)c4ccoc4)[C@]1(OC3(C)C)[C@@](C)(O)C[C@H](OC(C)=O)[C@@H]2OC(C)=O`, the viability at 10 µM in data set [1] came to 92%; in data set [5], 82.9%. The results for the inhibition at 0.5 h, 10 µM in data set [2] and in data set [4] were 70% and above 90%, respectively. In addition, the negative-log Ki (pKi) in data set [3] was 6.29.

Take `COc1ccc(CCN(C)CCCC(C#N)(c2ccc(OC)c(OC)c2)C(C)C)cc1OC` (centres undefined): the viability at 10 µM in data set [5] amounted to 79.2%.

Regarding `CC(=O)O[C@H]1[C@H](OC(=O)c2ccoc2)[C@@]2(C)[C@@H](OC(=O)c3ccccc3)C[C@@H]3C[C@]2(OC3(C)C)[C@@](C)(O)[C@H]1OC(C)=O`, in data set [6], the “inhibition (INH)” value is “Active”.

With `CC(=O)OC[C@]12[C@@H](OC(=O)c3ccoc3)C[C@@H]3[C@@H](OC(C)=O)[C@]1(OC3(C)C)[C@@](C)(O)C[C@H](OC(C)=O)[C@@H]2OC(C)=O`, the “inhibition (INH)” value in data set [6] is given as “Active”.

As to `CC(=O)OC[C@]12[C@@H](OC(=O)c3ccccc3)C[C@@H]3[C@@H](OC(=O)c4ccccc4)[C@]1(OC3(C)C)[C@@](C)(O)C[C@H](O)[C@@H]2OC(C)=O`, the results for the viability at 10 µM in data set [1] and in data set [5] were 84.4% and 105%, respectively. For the same compound, the inhibition at 0.5 h, 10 µM is 70% in data set [2] and above 90% in data set [4]. Besides, the negative-log Ki (pKi) in data set [3] was 6.33.

In the case of `CC(=O)O[C@@H]1C[C@](C)(O)[C@@]23C[C@@H](C[C@H](OC(=O)/C=C/c4ccccc4)[C@]2(C)[C@H]1OC(=O)c1ccoc1)C(C)(C)O3`, the values for the viability at 10 µM in data set [1] and in data set [5] were 86% and 100%, respectively. Further, the inhibition at 0.5 h, 10 µM was 70% in data set [2] and above 90% in data set [4]. Moreover, the pKi in data set [3] is 6.24.

With `CC(=O)OC[C@]12[C@@H](OC(=O)c3ccoc3)C[C@@H]3[C@@H](OC(=O)c4ccccc4)[C@]1(OC3(C)C)[C@@](C)(O)C[C@H](O)[C@@H]2OC(C)=O`, the “inhibition (INH)” value in data set [6] is “Active”.

For the compound `CC(=O)O[C@@H]1C[C@](C)(O)[C@@]23C[C@@H](C[C@H](OC(=O)c4ccccc4)[C@]2(C)[C@H]1OC(=O)c1ccoc1)C(C)(C)O3`, in data set [6], the “inhibition (INH)” value is reported as “Active”.

With `CC(=O)OC[C@]12[C@@H](OC(=O)c3ccccc3)C[C@@H]3[C@@H](OC(=O)c4ccccc4)[C@]1(OC3(C)C)[C@@](C)(O)C[C@H](OC(C)=O)[C@@H]2OC(C)=O`, the results for the viability at 10 µM in data set [1] and in data set [5] were 76.7% and 77.2%, respectively. Besides, the figures for the inhibition at 0.5 h, 10 µM in data set [2] and in data set [4] were 70% and above 90%, respectively. In data set [3], the negative logarithm of the Ki (pKi) was 6.41.

Turning to `CC(=O)O[C@@H]1C[C@@H](C)[C@@]23C[C@@H](C[C@H](OC(=O)c4ccccc4)[C@]2(C)[C@H]1OC(=O)c1ccoc1)C(C)(C)O3`, in data set [6], the “inhibition (INH)” value is given as “Active”.

`CC(=O)OC[C@]12[C@@H](OC(=O)c3ccccc3)C[C@@H]3[C@@H](OC(C)=O)[C@]1(OC3(C)C)[C@@](C)(O)C[C@H](OC(C)=O)[C@@H]2OC(C)=O`: the “inhibition (INH)” value in data set [6] is “Active”.

`CC(=O)O[C@@H]1C[C@](C)(O)[C@@]23C[C@@H](C[C@H](OC(=O)c4ccoc4)[C@]2(C)[C@H]1OC(=O)c1ccoc1)C(C)(C)O3`: the “inhibition (INH)” value in data set [6] is “Active”.

In the case of `CC(=O)O[C@@H]1[C@H](OC(C)=O)[C@@H](C)[C@@]23C[C@@H](C[C@H](OC(=O)c4ccccc4)[C@]2(C)[C@H]1OC(=O)c1ccoc1)C(C)(C)O3`, the viability at 10 µM came to 91.8% in data set [1] and 92.4% in data set [5]. Moreover, the inhibition at 0.5 h, 10 µM in data set [2] was 70%; in data set [4] it was above 90%. Further, the negative-log Ki (pKi) in data set [3] was 6.19.
